Measurements published in ChEMBL document CHEMBL2146419, “Effects of polyphenol compounds on influenza A virus replication and definition of their mechanism of action” (Bioorg Med Chem, 2012).

System: Influenza A virus
Experiment: Antiviral activity against Influenza virus A/Puerto Rico/8/34 H1N1 infected in dog MDCK cells at 20 ug/mL incubated for 24 hrs post-infection followed by compound washout measured after 24 hrs by hemagglutininating unit assay relative to control
Type: functional, A/Puerto Rico/8/1934(H1N1)
Outline: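 Compound added to PR8-infected MDCK cells immediately after virus challenge, then removed at 2, 4, 6, 8 or 24 h p.i. Supernatant virus yield was measured by HAU at 24 h p.i. and expressed as a percentage of DMSO-treated control infected cells. Means of two experiments, each in duplicate.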

In the case of `O=C1/C(=C/c2ccc(O)c(O)c2)COC/C1=C\c1ccc(O)c(O)c1`, the Activity is reported as 75%.
